Reference: ChEMBL document CHEMBL1132449, “Pyrroloquinoxaline derivatives as high-affinity and selective 5-HT(3) receptor agonists: synthesis, further structure-activity relationships, and biological studies” (J Med Chem, 1999)

Assays:
[1] = molecular target: T1, Serotonin 3 (5-HT3) receptor (Rattus norvegicus, UniProt P35563+Q9JJ16); experiment: Binding affinity against 5-hydroxytryptamine 3 (5-HT3) receptor from rat cortical homogenate using [3H]zacopride as radioligand
T1 sequence (P35563 whole entry): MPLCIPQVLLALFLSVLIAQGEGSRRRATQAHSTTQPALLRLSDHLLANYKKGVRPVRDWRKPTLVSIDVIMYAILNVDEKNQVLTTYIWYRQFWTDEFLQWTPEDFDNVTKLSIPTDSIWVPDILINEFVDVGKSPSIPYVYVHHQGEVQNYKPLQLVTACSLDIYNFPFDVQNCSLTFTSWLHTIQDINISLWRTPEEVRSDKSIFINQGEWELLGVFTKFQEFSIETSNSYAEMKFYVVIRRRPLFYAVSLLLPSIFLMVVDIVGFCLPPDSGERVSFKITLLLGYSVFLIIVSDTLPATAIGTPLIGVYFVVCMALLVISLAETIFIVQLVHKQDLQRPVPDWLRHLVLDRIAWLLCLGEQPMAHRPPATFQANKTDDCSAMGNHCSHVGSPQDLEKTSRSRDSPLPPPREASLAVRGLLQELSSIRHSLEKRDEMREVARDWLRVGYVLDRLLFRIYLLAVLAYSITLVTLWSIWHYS
T1 sequence (Q9JJ16 whole entry): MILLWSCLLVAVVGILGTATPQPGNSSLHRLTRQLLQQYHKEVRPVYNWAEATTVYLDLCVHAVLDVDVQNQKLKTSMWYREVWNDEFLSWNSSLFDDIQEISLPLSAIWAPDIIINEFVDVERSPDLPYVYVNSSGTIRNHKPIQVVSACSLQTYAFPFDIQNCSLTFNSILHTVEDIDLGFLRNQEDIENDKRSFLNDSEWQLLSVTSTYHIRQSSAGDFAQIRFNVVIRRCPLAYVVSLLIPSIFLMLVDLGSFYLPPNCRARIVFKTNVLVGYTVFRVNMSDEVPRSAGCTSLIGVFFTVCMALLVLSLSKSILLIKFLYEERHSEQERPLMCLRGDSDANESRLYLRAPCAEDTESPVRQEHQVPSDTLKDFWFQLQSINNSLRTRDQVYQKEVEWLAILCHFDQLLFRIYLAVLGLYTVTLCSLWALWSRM
Summary of the method: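 Male rat cortices, stored at -80 °C, were homogenized in ice-cold 25 mM Tris HCl pH 7.4 and spun at 50000g. Membranes were preincubated 10 min at 37 °C, washed, and resuspended with 10 µM pargyline (10 mg tissue/sample). They were incubated with 0.4 nM (final) [3H]zacopride for 30 min at 25 °C, filtered through PEI-treated GF/B and counted. IC50 came from dose-inhibition curves, mean ± SEM of three determinations.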

[2] = molecular target: Serotonin 3 (5-HT3) receptor; experiment: Effective concentration against 5-Hydroxytryptamine 3 receptor by measuring [14C]guanidinium uptake on NG108-15 cells.; assay type: functional, cell-based
NG108-15 [3] = experiment: The compound was tested for efficacy against 5-Hydroxytryptamine 3 receptor by measuring [14C]guanidinium uptake on NG108-15 cells; PA=Partial agonist; assay type: functional, cell-based; settings: filed as partial agonist
Summary of the method: (§1)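 NG108-15 cells, grown 2 days, were washed in HEPES saline pH 7.4. They were exposed 10 min at 37 °C to buffer (135 mM NaCl, 10 mM guanidinium) with […] [14C]guanidinium, 1 mM 5-HT, […] and/or 8 drug concentrations. Cells were washed in ice-cold choline buffer, dissolved in NaOH and counted by scintillation. Assays run in triplicate.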

NG108-15 [4] = experiment: The compound was tested for efficacy against 5-Hydroxytryptamine 3 receptor by measuring [14C]guanidinium uptake on NG108-15 cells.; A = Agonist; assay type: functional, cell-based; settings: filed as agonist; summary of the method: as §1
[5] = The compound was tested for brain to plasma partition in rat; assay type: ADME, organism-based; settings: brain and plasma, read-out: AUC ratio
Summary of the method: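 Male CD-COBS rats (175-200 g) received hydrochloride salts in saline i.v. at 5 mg/kg and were killed 60, 120 and 180 min after dosing. Plasma and brain levels were measured by HPLC-UV (254 nm) after liquid-liquid or solid-phase extraction with an internal standard. The ratio is brain-to-plasma AUC_t, 2-3 rats per point.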

[6] = molecular target: T2, 5-hydroxytryptamine receptor 1B (Rattus norvegicus, UniProt P28564); experiment: The compound was tested for the binding affinity against 5-hydroxytryptamine 1B receptor using [3H]5-HT as radioligand.
T2 sequence (P28564 whole entry): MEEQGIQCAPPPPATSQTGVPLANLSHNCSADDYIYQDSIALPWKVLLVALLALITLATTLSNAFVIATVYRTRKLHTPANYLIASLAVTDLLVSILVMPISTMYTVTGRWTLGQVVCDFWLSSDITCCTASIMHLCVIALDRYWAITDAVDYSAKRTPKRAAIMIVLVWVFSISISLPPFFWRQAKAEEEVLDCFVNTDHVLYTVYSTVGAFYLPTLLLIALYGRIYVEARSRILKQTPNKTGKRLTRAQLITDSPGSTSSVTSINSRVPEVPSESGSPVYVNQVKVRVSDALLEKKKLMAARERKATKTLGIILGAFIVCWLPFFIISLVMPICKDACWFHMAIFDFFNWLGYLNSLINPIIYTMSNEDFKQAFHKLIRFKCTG

[7] = molecular target: T3, 5-hydroxytryptamine receptor 2A (Rattus norvegicus, UniProt P14842); experiment: The compound was tested for the binding affinity against 5-hydroxytryptamine 2A receptor using [3H]ketanserin as radioligand.
T3 sequence (P14842 whole entry): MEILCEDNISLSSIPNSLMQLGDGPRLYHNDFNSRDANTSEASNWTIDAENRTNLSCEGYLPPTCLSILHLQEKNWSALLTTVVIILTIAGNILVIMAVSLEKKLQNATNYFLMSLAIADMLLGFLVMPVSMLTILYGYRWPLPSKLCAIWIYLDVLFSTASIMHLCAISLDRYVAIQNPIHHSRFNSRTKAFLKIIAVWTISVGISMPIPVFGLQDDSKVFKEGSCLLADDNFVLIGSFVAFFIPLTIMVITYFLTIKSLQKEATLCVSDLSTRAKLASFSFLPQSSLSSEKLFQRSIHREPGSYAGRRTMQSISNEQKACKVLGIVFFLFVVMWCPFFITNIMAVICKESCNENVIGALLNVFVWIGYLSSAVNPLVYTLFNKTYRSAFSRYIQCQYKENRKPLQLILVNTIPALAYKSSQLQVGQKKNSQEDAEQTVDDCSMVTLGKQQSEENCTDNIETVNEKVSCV

[8] = molecular target: T4, 5-hydroxytryptamine receptor 2C (Rattus norvegicus, UniProt P08909); experiment: The compound was tested for the binding affinity against 5-hydroxytryptamine 2C receptor using [3H]Mesulergine as radioligand.
T4 sequence (P08909 whole entry): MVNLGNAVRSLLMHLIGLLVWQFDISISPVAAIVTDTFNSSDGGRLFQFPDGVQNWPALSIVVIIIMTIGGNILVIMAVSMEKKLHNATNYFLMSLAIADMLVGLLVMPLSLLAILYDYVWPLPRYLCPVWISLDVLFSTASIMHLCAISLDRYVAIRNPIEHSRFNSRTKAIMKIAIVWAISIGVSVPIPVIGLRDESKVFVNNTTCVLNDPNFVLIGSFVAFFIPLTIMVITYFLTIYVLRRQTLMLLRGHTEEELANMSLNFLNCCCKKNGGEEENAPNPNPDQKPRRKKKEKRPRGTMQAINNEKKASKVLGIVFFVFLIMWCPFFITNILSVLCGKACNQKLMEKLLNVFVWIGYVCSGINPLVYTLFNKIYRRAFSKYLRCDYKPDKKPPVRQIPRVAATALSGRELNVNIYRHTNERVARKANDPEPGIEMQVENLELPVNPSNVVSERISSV

[9] = molecular target: T1, Serotonin 3 (5-HT3) receptor; experiment: The compound was tested for the binding affinity against 5-hydroxytryptamine 3 receptor using [3H]zacopride as radioligand; assay type: protein-complex assay
[10] = molecular target: T5, 5-hydroxytryptamine receptor 1A (Rattus norvegicus, UniProt P19327); experiment: The compound was tested for the binding affinity against 5-hydroxytryptamine 1A receptor using [3H]8-OH-DPAT as radioligand.
T5 sequence (P19327 whole entry): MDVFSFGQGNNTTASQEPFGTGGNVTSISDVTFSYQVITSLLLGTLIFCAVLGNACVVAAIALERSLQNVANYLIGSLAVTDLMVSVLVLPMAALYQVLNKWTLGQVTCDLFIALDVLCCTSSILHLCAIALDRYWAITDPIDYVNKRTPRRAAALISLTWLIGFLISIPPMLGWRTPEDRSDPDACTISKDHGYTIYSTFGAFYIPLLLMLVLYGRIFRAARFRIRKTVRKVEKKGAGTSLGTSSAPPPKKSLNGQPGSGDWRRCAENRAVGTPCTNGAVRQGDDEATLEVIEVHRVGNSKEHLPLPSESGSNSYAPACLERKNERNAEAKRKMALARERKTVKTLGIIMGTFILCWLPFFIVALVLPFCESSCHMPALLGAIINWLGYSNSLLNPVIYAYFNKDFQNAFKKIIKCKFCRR

[11] = molecular target: T6, 5-hydroxytryptamine receptor 4 (Cavia porcellus, UniProt O70528); experiment: The compound was tested for the binding affinity against 5-hydroxytryptamine 4 receptor using [3H]GR-113808 as radioligand.
T6 sequence (O70528 whole entry): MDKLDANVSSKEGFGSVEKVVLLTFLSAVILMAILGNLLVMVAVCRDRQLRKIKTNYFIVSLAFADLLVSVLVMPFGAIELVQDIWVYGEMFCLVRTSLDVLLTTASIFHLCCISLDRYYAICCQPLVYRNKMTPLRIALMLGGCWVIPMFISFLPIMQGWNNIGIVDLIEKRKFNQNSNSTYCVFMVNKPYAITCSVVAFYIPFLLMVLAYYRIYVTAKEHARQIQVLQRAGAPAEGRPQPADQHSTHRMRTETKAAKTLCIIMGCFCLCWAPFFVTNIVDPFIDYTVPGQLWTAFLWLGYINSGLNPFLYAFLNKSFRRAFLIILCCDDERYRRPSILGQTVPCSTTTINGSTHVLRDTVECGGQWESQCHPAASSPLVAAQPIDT

[12] = molecular target: T2, 5-hydroxytryptamine receptor 1B; experiment: The compound was tested for the binding affinity against 5-hydroxytryptamine 1B receptor using [3H]5-HT as radioligand
[13] = molecular target: T6, 5-hydroxytryptamine receptor 4; experiment: The compound was tested for the binding affinity against 5-hydroxytryptamine 4 receptor using [3H]GR-113808 as radioligand
Summary of the method: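 Male guinea pig striatal membranes, washed and preincubated at 37 °C, were incubated with 0.1 nM (final) [3H]GR113808 for 30 min at 37 °C.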

[14] = molecular target: T4, 5-hydroxytryptamine receptor 2C; experiment: The compound was tested for the binding affinity against 5-hydroxytryptamine 2C receptor using [3H]mesulergine as radioligand
[15] = molecular target: T3, 5-hydroxytryptamine receptor 2A; experiment: The compound was tested for the binding affinity against 5-hydroxytryptamine 2A receptor using [3H]ketanserin as radioligand

## Cc1cc2nc(N3CCN(C)CC3)c3cccn3c2cc1C
[1]
  IC50: 30 nM

## Fc1cccc2nc(N3CCN(Cc4cccs4)CC3)c3cccn3c12
[1]
  IC50: 60 nM

## c1ccc(CN2CCN(c3nc4cccnc4n4cccc34)CC2)cc1
[2]
  EC50: 32 nM
[1]
  IC50: 2.3 nM
NG108-15 [3]
  Efficacy: Partial agonist

## CN1CCN(c2nc3ccccc3n3ccnc23)CC1
[2]
  EC50: 15 nM
[1]
  IC50: 3.8 nM
NG108-15 [4]
  Efficacy: Agonist

## OCCN1CCN(c2nc3cccc(F)c3n3cccc23)CC1
[5]
  Kp: 20.3
[2]
  EC50: 54 nM
[6]
  Ki: 1580 nM
[1]
  IC50: 8.2 nM
[7]
  Ki: 501 nM
[8]
  Ki: 2000 nM
[9]
  Ki: 7.94 nM
[10]
  Ki: 501 nM
[11]
  Ki: > 10000 nM
NG108-15 [3]
  Efficacy: Partial agonist

## Fc1ccc2c(c1)nc(N1CCN(Cc3ccc(Br)o3)CC1)c1cccn12
[1]
  IC50: 148 nM

## CN1CCN(c2nc3cc(O)ccc3n3cccc23)CC1
[2]
  EC50: 1.6 nM
[1]
  IC50: 0.67 nM
NG108-15 [4]
  Efficacy: Agonist

## N#CCN1CCN(c2nc3cccc(F)c3n3cccc23)CC1
[5]
  Kp: 0.1
[1]
  IC50: 3800 nM

## Fc1cccc2nc(N3CCN(Cc4ccc5ccccc5c4)CC3)c3cccn3c12
[5]
  Kp: 2.8
[1]
  IC50: 780 nM

## CN1CCN(c2nc3cc(F)ccc3n3cccc23)CC1
[2]
  EC50: 3 nM
NG108-15 [4]
  Efficacy: Agonist

## c1csc(CN2CCN(c3nc4ccccc4n4cccc34)CC2)c1
[1]
  IC50: 22 nM

## Cc1cc2nc(N3CCN(Cc4ccccc4)CC3)c3cccn3c2cc1C
[1]
  IC50: 44 nM

## Clc1cc2nc(N3CCN(Cc4ccccc4)CC3)c3cccn3c2cc1Cl
[1]
  IC50: 118 nM

## CN1[C@@H]2CC[C@H]1C[C@@H](OC(=O)c1cc(Cl)cc(Cl)c1)C2 [BEMESETRON]
[1]
  IC50: 97 nM

## CN1CCN(c2nc3cccnc3n3ccnc23)CC1
[1]
  IC50: 6.6 nM

## CN1CCN(c2nc3cc(OCc4ccccc4)ccc3n3cccc23)CC1
[1]
  IC50: 225 nM

## c1ccc(CN2CCN(c3nc4ncccc4n4cccc34)CC2)cc1
[5]
  Kp: 2.1
[2]
  EC50: 4.2 nM
[1]
  IC50: 2.2 nM
[9]
  Ki: 2 nM
[10]
  Ki: > 10000 nM
[12]
  Ki: > 10000 nM
[13]
  Ki: > 10000 nM
[14]
  Ki: > 10000 nM
NG108-15 [3]
  Efficacy: Partial agonist
[15]
  Ki: 794 nM

## CN1CCN(c2nc3cc(C#N)ccc3n3cccc23)CC1
[1]
  IC50: 104 nM

## Cc1cccc2nc(N3CCN(Cc4ccc(Br)s4)CC3)c3cccn3c12
[1]
  IC50: 104 nM

## OCCN1CCN(c2nc3cc(F)ccc3n3cccc23)CC1
[2]
  EC50: 2.4 nM
[1]
  IC50: 2.6 nM
NG108-15 [4]
  Efficacy: Agonist
